Test results reported in article PMC3033481 (Journal of the American Chemical Society, 2011).
“Also recorded” adds a separate entry of the source. One block for each compound: values may come before it.

Columns and labels:
[1] = system: BrdU+ cells in the hippocampal dentate gyrus; experiment: In vivo neurogenesis; set-up: species or system C57BL/J6 mice; settings: for proneurogenic activity (BrdU+ cells in dentate gyrus), in words: 10 μM solution infused ICV, 12 μL/day, 7 days, live mice
In short: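 Adult (12-week-old) wild-type C57BL/J6 mice, 4 per compound. Test compound solutions (10–0.01 μM) delivered by osmotic minipump into the left lateral ventricle at 12 μL/day for 7 days; the vehicle was artificial CSF. BrdU+ cells counted in SGZ/dentate gyrus of the contralateral hemisphere, every fifth 40 μm section, normalized to dentate volume. Mean ± SEM.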

[2] = mouse, in vivo, cited from earlier work
neurogenesis = settings: cited from earlier work
[3] = system: neurogenesis in the dentate gyrus; settings: rats, cited from earlier work
[4] = system: embryonic, weaning or adult mice; settings: mouse, in vivo; cited from earlier work
neural precursor cells = settings: time-course experiments; cited from earlier work
histamine H2 receptor = histamine H2 receptor (Homo sapiens, UniProt P25021); experiment: Histamine H2 competition binding assay; settings: for Histamine H2 binding (% displacement @ 10 μM): displacement of [125I]aminopotentidine (0.1 nM) with 10 μM drug
[5] = system: BrdU+ cells in the hippocampal dentate gyrus; settings: cited from earlier work
hERG channel = hERG channel (Homo sapiens, UniProt Q12809)
[6] = system: dentate gyrus in mice deficient in the npas3 gene; settings: cited from earlier work
HeLa cells = experiment: Cell viability assay; assay type: cell-based

Chain of histamine H2 receptor (P25021 whole entry): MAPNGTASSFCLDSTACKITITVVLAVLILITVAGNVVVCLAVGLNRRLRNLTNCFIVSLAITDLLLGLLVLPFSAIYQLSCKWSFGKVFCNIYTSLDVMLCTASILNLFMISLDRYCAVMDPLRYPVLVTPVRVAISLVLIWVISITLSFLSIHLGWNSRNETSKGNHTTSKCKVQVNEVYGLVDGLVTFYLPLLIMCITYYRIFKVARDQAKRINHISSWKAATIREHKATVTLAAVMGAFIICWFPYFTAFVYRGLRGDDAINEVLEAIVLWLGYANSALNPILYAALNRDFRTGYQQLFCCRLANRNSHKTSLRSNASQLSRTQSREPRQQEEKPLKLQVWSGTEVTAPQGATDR
Chain of hERG channel (Q12809 whole entry): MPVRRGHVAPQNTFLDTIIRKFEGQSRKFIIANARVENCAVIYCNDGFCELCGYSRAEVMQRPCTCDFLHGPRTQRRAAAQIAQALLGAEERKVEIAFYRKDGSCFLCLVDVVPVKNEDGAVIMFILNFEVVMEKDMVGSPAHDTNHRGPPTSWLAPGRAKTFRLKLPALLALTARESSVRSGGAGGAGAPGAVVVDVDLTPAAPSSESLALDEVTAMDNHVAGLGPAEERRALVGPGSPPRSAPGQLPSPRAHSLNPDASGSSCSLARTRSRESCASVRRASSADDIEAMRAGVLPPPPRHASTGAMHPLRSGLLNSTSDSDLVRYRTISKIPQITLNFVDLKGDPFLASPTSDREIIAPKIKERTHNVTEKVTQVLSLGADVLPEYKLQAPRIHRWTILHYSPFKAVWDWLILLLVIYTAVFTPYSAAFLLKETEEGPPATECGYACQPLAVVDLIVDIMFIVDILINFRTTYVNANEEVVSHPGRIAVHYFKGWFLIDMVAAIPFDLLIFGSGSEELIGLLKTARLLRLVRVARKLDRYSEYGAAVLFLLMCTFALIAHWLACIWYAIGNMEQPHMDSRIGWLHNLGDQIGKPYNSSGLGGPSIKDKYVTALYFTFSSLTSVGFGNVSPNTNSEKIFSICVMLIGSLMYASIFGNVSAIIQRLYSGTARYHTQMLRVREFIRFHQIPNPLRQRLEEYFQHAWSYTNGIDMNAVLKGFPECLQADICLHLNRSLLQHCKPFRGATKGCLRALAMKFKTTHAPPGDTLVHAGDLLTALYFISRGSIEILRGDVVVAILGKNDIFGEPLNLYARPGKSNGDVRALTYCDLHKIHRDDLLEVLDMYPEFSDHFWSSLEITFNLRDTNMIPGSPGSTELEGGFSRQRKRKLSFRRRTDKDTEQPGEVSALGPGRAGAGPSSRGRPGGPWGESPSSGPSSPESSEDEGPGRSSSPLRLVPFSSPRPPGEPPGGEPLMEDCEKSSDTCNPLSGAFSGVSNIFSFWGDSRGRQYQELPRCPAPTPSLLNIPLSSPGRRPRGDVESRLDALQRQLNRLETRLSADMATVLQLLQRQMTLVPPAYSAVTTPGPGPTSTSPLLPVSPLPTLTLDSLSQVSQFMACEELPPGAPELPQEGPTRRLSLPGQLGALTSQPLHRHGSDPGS

Structure (SMILES): OC(CNc1ccccc1)Cn1c2ccc(Cl)cc2c2cc(Cl)ccc21 (centres unmarked) [Compound 1]
proneurogenic activity (BrdU+ cells in dentate gyrus), in words [1]: did not appear active

Structure (SMILES): OC(CNc1ccccc1)Cn1c2ccccc2c2ccccc21 (centres unmarked) [Compound 2]
proneurogenic activity (BrdU+ cells in dentate gyrus), in words [1]: did not appear active

Structure (SMILES): CCOc1ccc(NCC(O)Cn2c3ccc(Br)cc3c3cc(Br)ccc32)cc1 (centres unmarked) [Compound 4-OEt]
proneurogenic activity (BrdU+ cells in dentate gyrus), in words [1]: highly active

Structure (SMILES): COc1cccc(NCC(O)Cn2c3ccc(Br)cc3c3cc(Br)ccc32)c1 (centres unmarked) [Compound 7]
proneurogenic activity (BrdU+ cells in dentate gyrus), in words [1]: well tolerated; also recorded: little effect on activity
difference in activity between the two enantiomers ([1]; enantiomeric pairs tested, same enantiomer more active in all three cases): significant difference in activity

Structure (SMILES): COc1ccc(NCC(O)Cn2c3ccc(Br)cc3c3cc(Br)ccc32)cc1 (centres unmarked) [Compound 8]
proneurogenic activity (BrdU+ cells in dentate gyrus), in words [1]: well tolerated; also recorded: highly active

Structure (SMILES): OC(CNc1ccccc1)Cn1c2ccc(Cl)cc2c2cc(Cl)ccc21 (centres unmarked) [Compound 17]
proneurogenic activity (BrdU+ cells in dentate gyrus), in words [1]: little activity

Structure (SMILES): CCOc1cccc(NCC(O)Cn2c3ccc(Br)cc3c3cc(Br)ccc32)c1 (centres unmarked) [Compound 21]
proneurogenic activity (BrdU+ cells in dentate gyrus), in words [1]: essentially abrogated activity

Structure (SMILES): [N-]=[N+]=Nc1cccc(NCC(O)Cn2c3ccc(Br)cc3c3cc(Br)ccc32)c1 (centres unmarked) [Compound 22]
proneurogenic activity (BrdU+ cells in dentate gyrus), in words [1]: substantially decreased activity

Structure (SMILES): [N-]=[N+]=Nc1ccc(NCC(O)Cn2c3ccc(Br)cc3c3cc(Br)ccc32)cc1 (centres unmarked) [Compound 23]
proneurogenic activity (BrdU+ cells in dentate gyrus), in words [1]: highly active

Structure (SMILES): FC(CNc1ccccc1)Cn1c2ccc(Br)cc2c2cc(Br)ccc21 (centres unmarked) [Compound 52]
proneurogenic activity (BrdU+ cells in dentate gyrus), in words [1]: gains little from fluorination

Structure (SMILES): COc1ccc(NCC(F)Cn2c3ccc(Br)cc3c3cc(Br)ccc32)cc1 (centres unmarked) [Compound 54]
proneurogenic activity (BrdU+ cells in dentate gyrus), in words [1]: improved by fluorination

Structure (SMILES): OC(CNc1ccccc1)Cn1c2ccc(Br)cc2c2cc(Br)ccc21 (centres unmarked) [Compound P7C3]
AUC brain: AUC plasma ratio ([2]; po): 3.7
oral availability, in words [2]: orally available
neurogenesis activity, oral dose 1 mg/kg (neurogenesis; oral dose 1 mg/kg): measurable activity
neurogenesis activity, oral dose 5 mg/kg (neurogenesis; oral dose of 5 mg/kg): maximal neurogenesis activity
Half life in cell culture, Human hepatocytes (human hepatocytes): >4 h
cognitive capacity ([3]; as a function of terminal aging): preserved cognitive capacity
neurogenesis in the dentate gyrus ([3]; terminal aging): enhanced neurogenesis in the dentate gyrus
neuron cell death ([3]; terminal aging): impeded neuron cell death
toxicity to mice [4]: not toxic
proliferation of neural precursor cells (neural precursor cells): does not stimulate proliferation
Histamine H2 binding, in words (histamine H2 receptor; 10 μM drug): modest binding
Histamine H2 binding (% displacement @ 10 μM) (histamine H2 receptor): 63 % displacement
neurogenesis activity, 1 μM solution ([5]; 1 μM solution infused ICV, 12 μL/day for 7 days): maintains activity
number of BrdU+ cells relative to mice treated with vehicle alone ([5]; 10 μM ICV, 7 days, vehicle artificial CSF, similar number as FGF-2): approximately twice
hERG binding (% displacement @ 10 μM) (hERG channel): 92 % displacement
structure and function of the dentate gyrus [6]: repair the structure and function of the dentate gyrus
Half life in cell culture, Mouse hepatocytes (mouse hepatocytes): >4 h
GI50 (HeLa cells): 5.1 µM

Histamine H2 binding (% displacement @ 10 μM) (histamine H2 receptor): 99 % displacement
Structure (SMILES): Cc1ccc2c(c1)c1c(n2CCc2ccc(C)nc2)CCN(C)C1 [dimebon, reference compound]
proneurogenic activity (BrdU+ cells in dentate gyrus), in words [1]: active in our neurogenesis assay, but substantially less so than P7C3
